The text below walks through data of ChEMBL document CHEMBL5038571, “Design and Synthesis of EZH2-Based PROTACs to Degrade the PRC2 Complex for Targeting the Noncatalytic Activity of EZH2” (J Med Chem, 2021).

Active and inactive are the calls of the source. The calls are words filed in the database; no cut-off is given here.

For orientation: IC50 means the midpoint of a concentration-inhibition curve.

Test [1] deals with T1, Protein cereblon/Histone-lysine N-methyltransferase EZH2 (Homo sapiens) (UniProt Q15910+Q96SW2). Put plainly: PROTAC activity at CRBN E3 ligase/EZH2 in PRC2 complex in human WSUDLCL2 cells assessed as induction of EED degradation by measuring reduction in EED protein level at 1 uM measured after 48 to 72 hrs by Western blot analysis. The class given is cell-based. The following applies: time 48-72 hrs. In general terms: A western blot detects proteins with antibodies after separation by electrophoresis.
T1 sequence (Q15910 whole entry, looked up): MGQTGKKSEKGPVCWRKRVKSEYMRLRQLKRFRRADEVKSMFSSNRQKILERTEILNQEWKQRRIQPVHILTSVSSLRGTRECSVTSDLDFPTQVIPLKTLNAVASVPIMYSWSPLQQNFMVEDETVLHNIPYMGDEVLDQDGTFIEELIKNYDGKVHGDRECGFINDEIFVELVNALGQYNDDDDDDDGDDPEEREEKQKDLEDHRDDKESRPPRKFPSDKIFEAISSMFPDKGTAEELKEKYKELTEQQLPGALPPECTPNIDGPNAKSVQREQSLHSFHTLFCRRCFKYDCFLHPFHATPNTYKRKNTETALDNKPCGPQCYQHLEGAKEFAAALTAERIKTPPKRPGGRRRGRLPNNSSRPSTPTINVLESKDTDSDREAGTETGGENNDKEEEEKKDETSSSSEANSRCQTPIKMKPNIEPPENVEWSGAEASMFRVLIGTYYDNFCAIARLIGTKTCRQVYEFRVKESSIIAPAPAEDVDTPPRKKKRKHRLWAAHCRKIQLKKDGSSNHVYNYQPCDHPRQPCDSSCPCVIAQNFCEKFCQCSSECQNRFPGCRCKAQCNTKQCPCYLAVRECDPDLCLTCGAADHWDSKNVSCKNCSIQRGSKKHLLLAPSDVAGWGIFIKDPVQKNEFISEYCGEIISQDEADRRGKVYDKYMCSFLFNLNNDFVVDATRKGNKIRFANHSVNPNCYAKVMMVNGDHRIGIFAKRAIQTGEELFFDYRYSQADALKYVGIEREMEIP
T1 sequence (Q96SW2 whole entry, looked up): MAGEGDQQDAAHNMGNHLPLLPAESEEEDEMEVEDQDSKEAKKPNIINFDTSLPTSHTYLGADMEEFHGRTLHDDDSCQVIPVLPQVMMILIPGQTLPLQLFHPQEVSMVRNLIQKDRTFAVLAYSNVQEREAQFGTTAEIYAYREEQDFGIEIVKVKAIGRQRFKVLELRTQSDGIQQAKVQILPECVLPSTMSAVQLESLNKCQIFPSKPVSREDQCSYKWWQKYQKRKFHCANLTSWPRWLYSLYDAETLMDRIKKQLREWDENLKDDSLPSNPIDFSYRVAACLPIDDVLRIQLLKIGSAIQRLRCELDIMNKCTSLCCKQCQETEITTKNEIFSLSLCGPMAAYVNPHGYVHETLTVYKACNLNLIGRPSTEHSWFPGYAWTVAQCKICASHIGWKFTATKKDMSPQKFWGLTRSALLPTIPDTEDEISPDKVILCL

Test [2] concerns the target T1, Protein cereblon/Histone-lysine N-methyltransferase EZH2 (Homo sapiens). Put plainly: PROTAC activity at CRBN E3 ligase/EZH2 in PRC2 complex in human WSUDLCL2 cells assessed as induction of EZH2 degradation by measuring reduction in EZH2 protein level at 1 uM measured up to 2 hrs by Western blot analysis. It counts as cell-based. To be noted: time hrs <=2.
The target is the same in test [3]. Put plainly: PROTAC activity at CRBN E3 ligase/EZH2 in PRC2 complex in human DU-145 cells assessed as induction of SUZ12 degradation by measuring reduction in SUZ12 protein level at 1 uM incubated for 48 hrs by Western blot analysis. It counts as cell-based. The procedure, abridged:
(§1)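 Cancer cell lines exposed to 1 μM compound for 48 h. Lysates immunoblotted (SDS-PAGE, nitrocellulose, 5% milk block, primary antibody overnight at 4 °C) for EZH2, SUZ12, EED, RbAp48 and H3K27me3. Bands quantified by densitometry and normalized to GAPDH.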

The target is the same in test [4]. Put plainly: PROTAC activity at CRBN E3 ligase/EZH2 in PRC2 complex in human WSUDLCL2 cells assessed as reduction in H3K27me3 level at 10 uM incubated for 48 hrs by Western blot analysis. It counts as cell-based.
For test [5] the target is unchanged. Put plainly: PROTAC activity at CRBN E3 ligase/EZH2 in PRC2 complex in human LNCaP cells assessed as induction of EZH2 degradation by measuring reduction in EZH2 protein level at 1 uM incubated for 48 hrs by Western blot analysis. It counts as cell-based. The procedure, abridged: as §1
Test [6] has the same target. Put plainly: PROTAC activity at CRBN E3 ligase/EZH2 in PRC2 complex in human WSUDLCL2 cells assessed as increase in EED ubiquitination at 1 uM measured after 48 hrs by co-immunoprecipitation assay. It counts as cell-based. In a few lines: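 WSU-DLCL-2 cells treated with 1 μM compound for 48 h and lysed in RIPA buffer. Lysates incubated with antibodies overnight at 4 °C, then 3 h with Protein G agarose beads at 4 °C. Proteins eluted in IP buffer and ubiquitination of the target probed by immunoblot.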

Test [7] has as its system A549. Put plainly: Downregulation of CENPK mRNA expression in human A549 cells at 10 uM incubated for 48 hrs by qRT-PCR analysis. It counts as functional, cell-based. In a few lines: (§2)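 Cells treated 48 h. Total RNA extracted with Trizol, reverse-transcribed, and SYBR RT-qPCR run: 95 °C 30 s, then 40 cycles of 95 °C 6 s and 60 °C 20 s. mRNA normalized to the DMSO-treated group. Mean SD of three independent experiments, t-test versus DMSO.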
Background: Real-time PCR tracks product formation cycle by cycle.

In test [8] the target is T2, Histone-lysine N-methyltransferase EZH1 (Homo sapiens, UniProt Q92800).
T2 sequence (Q92800 whole entry): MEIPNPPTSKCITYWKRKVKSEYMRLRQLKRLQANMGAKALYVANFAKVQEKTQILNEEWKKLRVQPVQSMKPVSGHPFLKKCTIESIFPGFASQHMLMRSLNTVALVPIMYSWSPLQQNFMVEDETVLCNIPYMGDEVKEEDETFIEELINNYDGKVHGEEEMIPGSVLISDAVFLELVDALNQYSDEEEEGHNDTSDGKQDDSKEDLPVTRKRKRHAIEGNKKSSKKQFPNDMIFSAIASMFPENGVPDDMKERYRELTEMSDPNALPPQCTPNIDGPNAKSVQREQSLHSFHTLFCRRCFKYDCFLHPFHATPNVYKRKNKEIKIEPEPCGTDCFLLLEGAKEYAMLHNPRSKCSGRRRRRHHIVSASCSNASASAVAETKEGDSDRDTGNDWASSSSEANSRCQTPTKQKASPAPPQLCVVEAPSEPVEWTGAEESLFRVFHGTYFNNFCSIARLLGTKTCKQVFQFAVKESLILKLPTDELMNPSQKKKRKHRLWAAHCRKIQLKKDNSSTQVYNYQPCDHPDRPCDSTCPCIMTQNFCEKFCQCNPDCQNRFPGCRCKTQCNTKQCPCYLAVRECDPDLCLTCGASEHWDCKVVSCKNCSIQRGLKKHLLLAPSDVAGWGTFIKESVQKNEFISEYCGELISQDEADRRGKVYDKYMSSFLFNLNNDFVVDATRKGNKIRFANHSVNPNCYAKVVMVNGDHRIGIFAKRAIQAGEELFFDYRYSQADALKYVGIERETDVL
Put plainly: Inhibition of recombinant full length human N-terminal FLAG-tagged EZH1 in PRC2 complex expressed in baculovirus system using SAM as substrate preincubated for 15 mins followed by substrate addition and measured after 60 mins by AlphaLISA immunodetection assay. A general note: Alpha assays give light when donor and acceptor beads are brought close together.

Test [9] concerns the target T1, Protein cereblon/Histone-lysine N-methyltransferase EZH2 (Homo sapiens). Put plainly: PROTAC activity at CRBN E3 ligase/EZH2 in PRC2 complex in human WSUDLCL2 cells assessed as reduction in H3K27me3 level at 1 uM incubated for 48 hrs by Western blot analysis relative to control. Set-up: scale not given: the % may be the effect or the level left. It counts as cell-based. The procedure, abridged:
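WSU-DLCL-2 cells treated 48 h (1 μM for the single-concentration screen), lysed; SDS-PAGE, nitrocellulose transfer, 5% milk block, primary antibody 4 °C overnight, chemiluminescence. Bands quantified by densitometry, normalized to GAPDH, expressed relative to DMSO-treated cells; mean ± SD of three independent experiments, t-test.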

For test [10], the system named is A549. Put plainly: Upregulation of […] mRNA expression in human […] cells at 5 uM incubated for 48 hrs by qRT-PCR analysis. The class given is functional, cell-based. In a few lines:
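A549 cells treated 48 h. Trizol RNA extraction, reverse transcription, SYBR qPCR (95 °C 30 s; 40 cycles of 95 °C 6 s, 60 °C 20 s). mRNA normalized to DMSO-treated cells; mean ± SD of three independent experiments.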

Test [11] relates to MDA-MB-468. Put plainly: Downregulation of TACC3 mRNA expression in human MDA-MB-468 cells at 10 uM incubated for 48 hrs by qRT-PCR analysis. It counts as functional, cell-based. The procedure, abridged: as §2
Test [12] has as its target T1, Protein cereblon/Histone-lysine N-methyltransferase EZH2 (Homo sapiens). Put plainly: PROTAC activity at CRBN E3 ligase/EZH2 in PRC2 complex in human SU-DHL-6 cells assessed as induction of SUZ12 degradation by measuring reduction in SUZ12 protein level at 1 uM incubated for 48 hrs by Western blot analysis. It counts as cell-based. The procedure, abridged:
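Cells cultured in DMEM or RPMI 1640 with 10% FBS and 1% penicillin-streptomycin, 37 °C, 5% CO2; exposed to 1 μM compound for 48 h. Lysates run on SDS-PAGE and transferred to nitrocellulose. Blocked 2 h in 5% skim milk, primary antibody overnight at 4 °C, then secondary antibody. Chemiluminescent detection of PRC2 subunits and H3K27me3.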

Test [13] has the same target. Put plainly: PROTAC activity at CRBN E3 ligase/EZH2 in PRC2 complex in human WSUDLCL2 cells assessed as downregulation of RbAp48 expression at 1 uM pretreated with MLN4924 for 4 hrs followed by compound addition and measured after 48 hrs by Western blot analysis. It counts as cell-based. In a few lines:
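WSU-DLCL-2 cells pretreated 4 h with the named inhibitor, then compound added and incubated a further 48 h. EZH2, SUZ12, EED and RbAp48 measured by western blot (nitrocellulose transfer, skim-milk block, primary antibody overnight at 4 °C, chemiluminescent detection).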

As to `CCN(c1cc(-c2ccc(CN3CCN(CCCCCCCOc4cccc5c4C(=O)N(C4CCC(=O)NC4=O)C5=O)CC3)cc2)cc(C(=O)NCc2c(C)cc(C)[nH]c2=O)c1C)C1CCOCC1` (stereo not drawn), the outcome in test [1], in test [2], in test [3], in [5], in test [6] and in test [7] was Active. In addition, the result in test [10], in [11] and in test [12] was Active. Also, the result in [4] and in test [13] was inactive. Also, the IC50 in [8] was 179 nM. Moreover, in test [9], the Activity came to 83%.
